Results from different studies.
Lines come from different studies, so protocols differ. ≈ marks a conversion by molar mass, not a printed value.

Compound | organism | assay | system | setting | endpoint | value
C/C(=N/NC(=O)c1cn(-c2ccccc2)nc1-c1ccccc1)c1c(O)cc(C)oc1=O | Bacillus subtilis | microbial growth |  |  | MIC | 50 µg/mL (≈ 117 µM)
O=C(Nc1ccc(Br)cc1)c1ccc(COC(Cn2ccnc2)c2ccc(Cl)cc2Cl)cc1 (stereo not drawn) | Nakaseomyces glabratus | microbial growth, broth dilution |  |  | MIC80 | 0.125 µg/mL (≈ 0.229 µM)
OC(Cn1cncn1)(Cn1cncn1)c1ccc(F)cc1F | Cryptococcus neoformans | microbial growth, broth dilution | H99 | 48 h | MIC | 8 µg/mL (≈ 26.1 µM)
C=CC(=O)ON=C1C=CC(=C(C#N)c2ccccc2)C=C1 | Nakaseomyces glabratus | microbial killing, broth dilution | ATCC15126 | 48 h | MFC | 16 µg/mL (≈ 57.9 µM)
O=C(Nc1ccc(F)cc1F)c1ccc(COC(Cn2ccnc2)c2ccc(Cl)cc2Cl)cc1 (stereo not drawn) | Nakaseomyces glabratus | microbial growth, broth dilution |  |  | MIC80 | 0.03 µg/mL (≈ 0.0597 µM)
C/C(=N/NC(=O)c1cn(-c2ccccc2)nc1-c1ccc(Br)cc1)c1c(O)cc(C)oc1=O | Bacillus subtilis | microbial growth |  |  | MIC | 70 µg/mL (≈ 138 µM)
O=C(Nc1cccc(Br)c1)c1ccc(COC(Cn2ccnc2)c2ccc(Cl)cc2Cl)cc1 (stereo not drawn) | Nakaseomyces glabratus | microbial growth, broth dilution |  |  | MIC80 | 0.125 µg/mL (≈ 0.229 µM)
C#CCON=C1C=CC(=C(C#N)c2ccccc2)C=C1 | Nakaseomyces glabratus | microbial growth, broth dilution | ATCC15126 | 48 h | MIC | 16 µg/mL (≈ 61.5 µM)
O=C(O)c1cn(C2CC2)c2cc(N3CCNCC3)c(F)cc2c1=O | Bacillus subtilis | microbial growth, well diffusion | ATCC6051 | 100 µg/mL | inhibition zone | 30 mm
C#CCOC(=O)ON=C1C=CC(=C(C#N)c2ccccc2)C=C1 | Nakaseomyces glabratus | microbial growth, broth dilution | ATCC15126 | 48 h | MIC | 16 µg/mL (≈ 52.6 µM)
CNC(C)C1CCC(N)C(OC2C(N)CC(N)C(OC3OCC(C)(O)C(NC)C3O)C2O)O1 (stereo not drawn) | Bacillus subtilis | microbial growth, broth dilution |  |  | MIC | 1 µg/mL (≈ 2.09 µM)
CC(=O)N1CCN(c2ccc(OCC3COC(Cn4ccnc4)(c4ccc(Cl)cc4Cl)O3)cc2)CC1 (stereo not drawn) | Nakaseomyces glabratus | microbial growth, broth dilution | ATCC15126 | 48 h | MIC | 8 µg/mL (≈ 15.1 µM)
C/C(=N/NC(=O)c1cn(-c2ccccc2)nc1-c1ccc(Cl)cc1)c1c(O)cc(C)oc1=O | Bacillus subtilis | microbial growth |  |  | MIC | 70 µg/mL (≈ 151 µM)
CC(=O)ON=C1C=CC(=C(C#N)c2ccccc2)C=C1 | Nakaseomyces glabratus | microbial killing, broth dilution | ATCC15126 | 48 h | MFC | 16 µg/mL (≈ 60.5 µM)
O=C(Nc1ccc(Cl)cc1)c1ccc(COC(Cn2ccnc2)c2ccc(Cl)cc2Cl)cc1 (stereo not drawn) | Nakaseomyces glabratus | microbial growth, broth dilution |  |  | MIC80 | 0.125 µg/mL (≈ 0.25 µM)
